Laboratory results reported in PMC3780561 (Molecular cancer therapeutics, 2013).
Where two headings read alike, the source gives them in different places.

Tested on: NSCLC cell lines (A549, H23 and H358)
Assay: Cell viability, modified MTT assay, 24 h
Format: cell-based, human
Conditions: read-out: 24 h-IC50
Outline: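 ATCC-sourced A549 (p53 wild-type), H23 (p53-mutant) and H358 (p53-null) cells were grown per ATCC. Viability after 24 h exposure to test compound or sulindac metabolites was measured by modified MTT assay. 24-h IC50 was derived from viability curves.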

Row | IC50 (Homo sapiens, 24 h) | IC50 (range among A549, H23 and H358 cells) | Structure (SMILES)
1 | 159 to 222 µM | – | CSc1ccc(/C=C2/C(C)=C(CC(=O)O)c3cc(F)ccc32)cc1 [sulindac sulfide]
2 | – | 566 to 1900 µM | CC1=C(CC(=O)O)c2cc(F)ccc2/C1=C\c1ccc(S(C)(=O)=O)cc1 [sulindac sulfone]
3 | > 1000 µM | – | CC1=C(CC(=O)O)c2cc(F)ccc2/C1=C\c1ccc([S+](C)[O-])cc1 (stereo not drawn) [sulindac]
